The text below walks through data of ChEMBL document CHEMBL3860086, “Antivirulence C-Mannosides as Antibiotic-Sparing, Oral Therapeutics for Urinary Tract Infections” (J Med Chem, 2016).

Series [1] deals with Type 1 fimbrin D-mannose specific adhesin (Escherichia coli K-12) (UniProt P08191). Kind of series: Inhibition of Escherichia coli UTI89 FimH assessed as decrease in hemagglutination of guinea pig red blood cells after 4 to 18 hrs. Put shortly: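 Hemagglutination inhibition with clinical UPEC strain UTI89 and guinea pig red blood cells, run per an earlier described protocol.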

The target is the same in series [2]. The series can be described thus: Binding affinity to Escherichia coli UTI89 FimH lectin domain at 100 uM after 30 mins by SYPRO Orange-staining-based differential scanning fluorimetry. In a few lines: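 Thermal shift (DSF) binding with FimH lectin domain (FimHL) at 10 μM, with or without 100 μM mannoside; otherwise run per an earlier described method.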
Series [3] relates to Escherichia coli. The series can be described thus: Antibacterial activity against Escherichia coli UTI89 with kanamycin cassette inserted in chromosome in C3H/HeN mouse acute cystitis model assessed as decrease in bacterial burden in urinary bladder at 25 mg/kg, po administered 30 mins prior to infection measured at 6 hrs post infection relative to control. Type of series: functional. In a few lines:
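Female C3H/HeN mice (6–8 weeks) get 25 mg/kg mannoside by mouth in 10% cyclodextrin 30 min before infection. Infection is transurethral: 50 μL of 1–2 × 10^7 UTI89KAN under isoflurane. The inoculum is grown type 1-inducing (2 × 24 h static LB, 37 °C), washed and resuspended in PBS. At 6 h, bladders are homogenized, serially diluted and plated on LB with 50 μg/mL kanamycin for CFU.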

The nature of series [4]: Drug uptake in C3H/HeN mouse urine at 50 mg/kg, po administered through gavage after 8 hrs by LC-MS/MS analysis. The conditions noted are these: read-out: Drug uptake. Type of series: ADME, organism-based. In a few lines:
(§1)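 Mouse urine PK: C3H/HeN mice given 100 μL of 10 mg/mL mannoside in 10% cyclodextrin (50 mg/kg) by oral gavage. Urine sampled at several time points over 8 h and mannoside quantified by HPLC and mass spectrometry.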

Series [5] concerns Escherichia coli. The series can be described thus: Antibacterial activity against Escherichia coli UTI89 with kanamycin cassette inserted in chromosome in C3H/HeN mouse chronic cystitis model assessed as decrease in bacterial burden in urinary bladder at 25 mg/kg, po administered 14 days post infection measured at 12 hrs post dose relative to control. The class given is functional. In a few lines:
(§2)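 Female C3H/HeN mice (6–8 weeks) are infected transurethrally under isoflurane with 1–2 × 10^8 UTI89KAN (type 1-induced, PBS-washed) in 50 μL. Urine titers at day 12 select chronic infection (≥10^5). At 2 weeks, mice get oral gavage of 100 μL mannoside in 10% cyclodextrin. At set times, bladders are homogenized, serially diluted and plated on kanamycin LB for CFU.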

Series [6] is described as follows: Ratio of drug level in C3H/HeN mouse urine to IC50 for Escherichia coli UTI89 FimH-mediated biofilm formation.
Series [7] in a line: Ratio of drug level in C3H/HeN mouse urine to EC90 for Escherichia coli UTI89 FimH-mediated hemagglutination of guinea pig red blood cells.
Series [8] can be described thus: Clearance in Sprague-Dawley rat at 3 mg/kg, iv after 5 mins to 24 hrs by LC-MS/MS analysis. The class given is ADME, organism-based. The settings on record: in vivo. In a few lines:
(§3)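 Rat plasma PK: mannoside concentrations in plasma followed after either a 10 mg/kg oral dose or a 3 mg/kg intravenous dose.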

A short description of series [9]: Drug uptake in C3H/HeN mouse urine at 50 mg/kg, po administered through gavage after 1 hr by LC-MS/MS analysis. Type of series: ADME, organism-based. The settings on record: in vivo. In a few lines:
as §1

Series [10] can be described thus: Half life in liver microsomes (unknown origin). The class given is ADME.
In series [11] the test system is Escherichia coli. The series can be described thus: Antibacterial activity against Escherichia coli UTI89 with kanamycin cassette inserted in chromosome in C3H/HeN mouse chronic cystitis model assessed as decrease in bacterial burden in urinary bladder at 50 mg/kg, po administered 14 days post infection measured at 2 hrs post dose (reference value: 10^7 CFU). The class given is functional. Put shortly:
as §2

Series [12] can be described thus: Half life in simulated gut fluid (unknown origin). The class given is ADME. In a few lines:
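Stability is measured in simulated gut fluid at pH 1.2.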

The test system of series [13] is Escherichia coli. Kind of series: Antibacterial activity against Escherichia coli UTI89 with kanamycin cassette inserted in chromosome in C3H/HeN mouse chronic cystitis model assessed as decrease in bacterial burden in urinary bladder at 50 mg/kg, po administered 14 days post infection measured at 6 hrs post dose (reference value: 10^7 CFU). Type of series: functional. In a few lines:
as §2

Series [14] concerns Escherichia coli. Kind of series: Antibacterial activity against Escherichia coli UTI89 with kanamycin cassette inserted in chromosome in C3H/HeN mouse chronic cystitis model assessed as decrease in bacterial burden in urinary bladder at 50 mg/kg, po administered 14 days post infection measured at 12 hrs post dose (reference value: 10^7 CFU). Type of series: functional. In a few lines:
as §2

Series [15] can be described thus: Volume of distribution at steady state in Sprague-Dawley rat at 3 mg/kg, iv after 5 mins to 24 hrs by LC-MS/MS analysis. The class given is ADME, organism-based. The conditions noted are these: in vivo. Put shortly:
as §3

A short description of series [16]: Oral bioavailability in Sprague-Dawley rat at 10 mg/kg after 15 mins to 24 hrs by LC-MS/MS analysis. The class given is ADME, organism-based. The conditions noted are these: in vivo. In a few lines:
as §3

The source made the active and inactive calls. No cut-off for these calls is given here.

Type 1 fimbrin D-mannose specific adhesin (Escherichia coli K-12), sequence (P08191 whole entry): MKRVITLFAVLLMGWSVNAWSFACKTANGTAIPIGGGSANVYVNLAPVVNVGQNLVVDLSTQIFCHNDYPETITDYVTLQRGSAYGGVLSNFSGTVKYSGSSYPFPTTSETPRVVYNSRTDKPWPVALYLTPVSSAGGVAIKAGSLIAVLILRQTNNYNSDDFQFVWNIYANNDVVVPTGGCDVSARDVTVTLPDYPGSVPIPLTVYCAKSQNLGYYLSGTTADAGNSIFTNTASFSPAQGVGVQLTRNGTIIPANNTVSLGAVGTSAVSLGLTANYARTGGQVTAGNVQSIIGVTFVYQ

In the case of `Cc1cc(-c2cccc3cnccc23)ccc1O[C@H]1O[C@H](CO)[C@@H](O)[C@H](O)[C@@H]1O`, in series [1], the EC90 was 62 nM. The Tm in series [2] stood at 75 °C.

For the compound `CNC(=O)c1cccc(-c2ccc(C[C@H]3O[C@H](CO)[C@@H](O)[C@H](O)[C@@H]3O)cc2)c1`, the EC90 in [1] was 1000 nM.

As for `CNC(=O)c1cccc(-c2ccc(O[C@H]3O[C@H](COP(=O)(O)O)[C@@H](O)[C@H](O)[C@@H]3O)c(C)c2)c1`, the outcome with Escherichia coli [3] was Active.

Take `CNC(=O)c1cccc(-c2ccc(O[C@H]3O[C@H](COC(C)=O)[C@@H](OC(C)=O)[C@H](OC(C)=O)[C@@H]3OC(C)=O)c(C)c2)c1`: the concentration at 8 h in series [4] stood at 20 µM. For the same compound, the outcome in the series with Escherichia coli [5] and with Escherichia coli [3] was Active. In addition, the Ratio in series [6] was over 10.

With `CNC(=O)c1cccc(-c2ccc([C@@H](O)[C@H]3O[C@H](CO)[C@@H](O)[C@H](O)[C@@H]3O)c(C)c2)c1`, the Ratio in series [7] was 1600; in [6], over 10. The concentration at 8 h in [4] was 50 µM. Also, the 90% effect concentration (EC90) in series [1] was 31 nM. The Tm in series [2] is 75.4 °C. Also, the “fold change (FC)” value with Escherichia coli [5] stood at 3. The clearance in series [8] turned out to be 34.9 mL/min/kg.

For the compound `Cc1cc(-c2ccc3c(c2)C(=O)NCC3)ccc1O[C@H]1O[C@H](CO)[C@@H](O)[C@H](O)[C@@H]1O`, the EC90 in series [1] amounted to 32 nM. For the same compound, in [2], the Tm was 75 °C.

On to `CNC(=O)c1cccc(-c2ccc([C@@H](O)[C@H]3O[C@H](CO)[C@@H](O)[C@H](O)[C@@H]3O)cc2)c1`, for which the EC90 in series [1] was determined as 250 nM. The Tm in series [2] came out at 72.8 °C.

For the compound `Cc1cc(-c2ccc3cc[nH]c(=O)c3c2)ccc1[C@@H](O)[C@H]1O[C@H](CO)[C@@H](O)[C@H](O)[C@@H]1O`, the EC90 in [1] stood at 8 nM. Also, the Tm in series [2] is 77.5 °C. Moreover, the “fold change (FC)” value in the series on Escherichia coli [3] was 2.

Consider `CNC(=O)c1cccc(-c2ccc(O[C@H]3O[C@H](CO)[C@@H](O)[C@H](O)[C@@H]3O)c(C)c2)c1`, for which the Drug uptake entry in series [9] is given as “Active”. For the same compound, the concentration at 8 h in series [4] is 1 µM. In addition, the EC90 in series [1] came to 62 nM. In series [2], the Tm was determined as 74.5 °C. Besides, in [6], the Ratio is over 10. For the same compound, in series [8], the clearance is 98.4 mL/min/kg.

In the case of `CNC(=O)c1cccc(-c2ccc([C@H](O)[C@H]3O[C@H](CO)[C@@H](O)[C@H](O)[C@@H]3O)c(C)c2)c1`, in series [1], the EC90 stood at 24000 nM. Also, the Tm in series [2] came out at 66.4 °C.

In the case of `CNC(=O)c1cccc(-c2ccc(O[C@H]3O[C@H](CO)[C@@H](O)[C@H](O)[C@@H]3O)cc2)c1`, the EC90 in [1] was 500 nM. Also, the Tm in series [2] was 73.2 °C.

`Cc1cc(-c2ccc3ccnc(N)c3c2)ccc1O[C@H]1O[C@H](CO)[C@@H](O)[C@H](O)[C@@H]1O`: the EC90 in series [1] was 20 nM. For the same compound, the Tm in series [2] amounted to 75.1 °C.

With `CNC(=O)c1cc(C(=O)NC)cc(-c2ccc(O[C@H]3O[C@H](CO)[C@@H](O)[C@H](O)[C@@H]3O)c(C)c2)c1`, the Drug uptake result in [9] is given as “Active”. Besides, the half-life in series [10] and in [12] was over 2 h each time. Also, the Activity in the series on Escherichia coli [11] is given as 100000 CFU; in the series with Escherichia coli [13] it was 10000 CFU; in the series on Escherichia coli [14], 100000 CFU. The EC90 in series [1] was determined as 16 nM. In the series on Escherichia coli [5], the outcome was Active. Also, in [6], the Ratio is over 10.

In the case of `Cc1cc(-c2cccc3cnccc23)ccc1[C@@H](O)[C@H]1O[C@H](CO)[C@@H](O)[C@H](O)[C@@H]1O`, the EC90 in series [1] amounted to 125 nM. Besides, the Tm in series [2] worked out at 74.6 °C.

`O=C(NC[C@H]1O[C@H](CO)[C@@H](O)[C@H](O)[C@@H]1O)c1ccc(Br)cc1`: the EC90 in series [1] is 16000 nM.

As for `COC(=O)c1cccc(-c2ccc(N[C@H]3O[C@H](CO)[C@@H](O)[C@H](O)[C@@H]3O)cc2)c1`, in series [1], the EC90 is 4000 nM.

In the case of `CNC(=O)c1cccc(-c2ccc([C@H](O)[C@H]3O[C@H](CO)[C@@H](O)[C@H](O)[C@@H]3O)cc2)c1`, the EC90 in series [1] stood at 24000 nM. Further, the Tm in [2] was determined as 67.2 °C.

`COC(=O)c1cccc(-c2ccc(NC(=O)[C@H]3O[C@H](CO)[C@@H](O)[C@H](O)[C@@H]3O)cc2)c1`: in series [1], the EC90 turned out to be 16000 nM.

For the compound `OC[C@H]1O[C@H](n2cc(-c3ccccc3)nn2)[C@@H](O)[C@@H](O)[C@@H]1O`, the EC90 in [1] worked out at 32000 nM.

Regarding `COC(=O)c1cccc(-c2ccc(S[C@H]3O[C@H](CO)[C@@H](O)[C@H](O)[C@@H]3O)cc2)c1`, in [1], the EC90 was 4000 nM.

As to `Cc1cc(-c2ccc3cc[nH]c(=O)c3c2)ccc1O[C@H]1O[C@H](CO)[C@@H](O)[C@H](O)[C@@H]1O`, the Vdss in series [15] was found to be 6.7 L. Moreover, the half-life in series [10] and in series [12] was over 2 h in each case. Also, the EC90 in series [1] is 31 nM. The Tm in [2] amounted to 75.4 °C. The “fold change (FC)” value in the series with Escherichia coli [3] worked out at 2. In series [16], this compound gave an F of 7%. The same compound showed a clearance in [8] of 408 mL/min/kg.

For `CNC(=O)c1cccc(-c2ccc(C[C@H]3O[C@H](CO)[C@@H](O)[C@H](O)[C@@H]3O)c(C)c2)c1`, the EC90 in series [1] came to 2000 nM.

Turning to `Cc1cc(-c2ccc3ccnc(N)c3c2)ccc1[C@@H](O)[C@H]1O[C@H](CO)[C@@H](O)[C@H](O)[C@@H]1O`, the EC90 in series [1] stood at 6 nM. The Tm in series [2] was 77.7 °C. Also, in the series with Escherichia coli [3], the outcome was Active.

For the compound `Cc1cc(-c2ccc3c(c2)C(=O)NCC3)ccc1[C@@H](O)[C@H]1O[C@H](CO)[C@@H](O)[C@H](O)[C@@H]1O`, the EC90 in [1] amounted to 6 nM. Also, the Tm in series [2] was 76.5 °C. Moreover, the result in the series with Escherichia coli [3] was Active.

As a reminder, the EC90 is the concentration needed for an effect of 90%. The term clearance denotes the volume of plasma or blood freed of the substance per unit of time. In general, half-life refers to how long it takes for the measured level to halve. Broadly, the Vdss is the apparent volume that relates the amount in the body to the concentration in plasma or blood. Lower therefore signals confinement near the circulation.
